Results as given in ChEMBL document CHEMBL1781935, “Amberlite-IRA-402 (OH) ion exchange resin mediated synthesis of indolizines, pyrrolo [1,2-a] quinolines and isoquinolines: antibacterial and antifungal evaluation of the products” (2011).
Converted amounts (≈) assume the structure as drawn. The source made the active and inactive calls. No cut-off for these calls is given here.

Assays:
[1] = test system: Micrococcus luteus; assay: Antibacterial activity against Micrococcus luteus AGD1; type: functional
Outline: (§1)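 MIC by broth and agar dilution. Broth: 0.1 ml suspension (2 × 10^6 cfu/ml) in Mueller-Hinton broth with test drug at 1–1000 µg/ml, 37 °C overnight. Agar: serial drug dilutions in Mueller-Hinton agar, spot-inoculated with 2 × 10^6 cfu/spot, 37 °C for 24 h. MIC was the lowest concentration with no visible growth. Antibiotic controls were included.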

[2] = test system: Vibrio cholerae; assay: Antibacterial activity against Vibrio cholerae isolate 7201; type: functional
[3] = test system: Vibrio cholerae; assay: Antibacterial activity against Vibrio cholerae isolate 720 at 1 to 1000 ug/ml after overnight incubation by disc diffusion method; type: functional
[4] = test system: Salmonella typhi; assay: Antibacterial activity against Salmonella typhi DIRW; type: functional, Salmonella enterica subsp. enterica serovar Typhi; details: Salmonella enterica
[5] = test system: Shigella flexneri; assay: Antibacterial activity against Shigella flexneri DN13; type: functional; outline: as §1
[6] = test system: Shigella flexneri; assay: Antibacterial activity against Shigella flexneri DN13 at 1 to 1000 ug/ml after overnight incubation by disc diffusion method; type: functional
Outline: (§2)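 Disc diffusion on Mueller-Hinton agar. Plates seeded with 0.1 ml bacterial suspension (2 × 10^6 cfu/ml). Sterile 6 mm paper discs were impregnated with compound solutions at 1–1000 µg/ml and incubated at 37 °C overnight. Read-out was the diameter of the clear inhibition zone. Stocks were 1 mg/ml in 4% Tween 80 or 4% propylene glycol.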

[7] = test system: Staphylococcus aureus; assay: Antibacterial activity against Staphylococcus aureus ATCC 25923; type: functional; outline: as §1
[8] = test system: Staphylococcus aureus; assay: Antibacterial activity against Staphylococcus aureus ATCC 25923 at 1 to 1000 ug/ml after overnight incubation by disc diffusion method; type: functional; outline: as §2
[9] = test system: Bacillus subtilis; assay: Antibacterial activity against Bacillus subtilis UC564 at 1 to 1000 ug/ml after overnight incubation by disc diffusion method; type: functional; outline: as §2
[10] = test system: Vibrio parahaemolyticus; assay: Antibacterial activity against Vibrio parahaemolyticus isolate 72016; type: functional; outline: as §1
[11] = test system: Bacillus subtilis; assay: Antibacterial activity against Bacillus subtilis UC564; type: functional; outline: as §1
[12] = test system: Pseudomonas aeruginosa; assay: Antibacterial activity against Pseudomonas aeruginosa ATCC 27853; type: functional; outline: as §1
[13] = test system: Staphylococcus aureus; assay: Antibacterial activity against Staphylococcus aureus ATCC 25923 at 10 to 80 ug/ml after overnight incubation by broth dilution method; type: functional, organism-based
Outline: (§3)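 Bactericidal testing with double-fold drug dilutions in Mueller-Hinton broth. Tubes inoculated with 1 ml suspension (2 × 10^6 cfu/ml) and shaken at 200 rpm at 37 °C for 24 h. Drug was added at mid-logarithmic growth. Viable colony counts were taken from 1.0 ml aliquots plated on nutrient agar.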

[14] = test system: Enterococcus faecalis; assay: Antibacterial activity against Enterococcus faecalis isolate 29212 at 1 to 1000 ug/ml after overnight incubation by disc diffusion method; type: functional; outline: as §2
[15] = test system: Micrococcus luteus; assay: Antibacterial activity against Micrococcus luteus AGD1 at 1 to 1000 ug/ml after overnight incubation by disc diffusion method; type: functional; outline: as §2
[16] = test system: Vibrio cholerae; assay: Antibacterial activity against Vibrio cholerae isolate 7201 at 10 to 80 ug/ml after overnight incubation by broth dilution method; type: functional, organism-based
[17] = test system: Vibrio cholerae; assay: Antibacterial activity against Vibrio cholerae isolate 7201 at 1 to 1000 ug/ml after overnight incubation by disc diffusion method; type: functional
[18] = test system: Escherichia coli; assay: Antibacterial activity against Escherichia coli ATCC 25938 at 1 to 1000 ug/ml after overnight incubation by disc diffusion method; type: functional; outline: as §2
[19] = test system: Klebsiella pneumoniae; assay: Antibacterial activity against Klebsiella pneumoniae isolate J/1/4; type: functional; outline: as §1
[20] = test system: Pseudomonas aeruginosa; assay: Antibacterial activity against Pseudomonas aeruginosa ATCC 27853 at 10 to 80 ug/ml after overnight incubation by broth dilution method; type: functional, organism-based; outline: as §3
[21] = test system: Shigella dysenteriae; assay: Antibacterial activity against Shigella dysenteriae isolate 3; type: functional
[22] = test system: Escherichia coli; assay: Antibacterial activity against Escherichia coli ATCC 25938 at 10 to 80 ug/ml after overnight incubation by broth dilution method; type: functional, organism-based; outline: as §3
[23] = test system: Vibrio parahaemolyticus; assay: Antibacterial activity against Vibrio parahaemolyticus isolate 72016 at 1 to 1000 ug/ml after overnight incubation by disc diffusion method; type: functional; outline: as §2
[24] = test system: Enterococcus faecalis; assay: Antibacterial activity against Streptococcus faecalis isolate 29212; type: functional; outline: as §1
[25] = test system: Pseudomonas aeruginosa; assay: Antibacterial activity against Pseudomonas aeruginosa ATCC 27853 at 1 to 1000 ug/ml after overnight incubation by disc diffusion method; type: functional; outline: as §2
[26] = test system: Shigella dysenteriae; assay: Antibacterial activity against Shigella dysenteriae isolate 3 at 1 to 1000 ug/ml after overnight incubation by disc diffusion method; type: functional
[27] = test system: Salmonella typhimurium; assay: Antibacterial activity against Salmonella Typhimurium isolate 11; type: functional, Salmonella enterica subsp. enterica serovar Typhimurium; details: Salmonella enterica; outline: as §1
[28] = test system: Shigella dysenteriae; assay: Antibacterial activity against Shigella dysenteriae isolate 3 at 10 to 80 ug/ml after overnight incubation by broth dilution method; type: functional, organism-based
[29] = test system: Klebsiella pneumoniae; assay: Antibacterial activity against Klebsiella pneumoniae isolate J/1/4 at 1 to 1000 ug/ml after overnight incubation by disc diffusion method; type: functional; outline: as §2
[30] = test system: Bacillus subtilis; assay: Antibacterial activity against Bacillus subtilis UC564 at 10 to 80 ug/ml after overnight incubation by broth dilution method; type: functional, organism-based; outline: as §3
[31] = test system: Salmonella typhi; assay: Antibacterial activity against Salmonella typhi DIRW at 1 to 1000 ug/ml after overnight incubation by disc diffusion method; type: functional; details: Salmonella enterica subsp. enterica serovar Typhi
[32] = test system: Salmonella typhimurium; assay: Antibacterial activity against Salmonella Typhimurium isolate 11 at 1 to 1000 ug/ml after overnight incubation by disc diffusion method; type: functional, organism-based; details: Salmonella enterica subsp. enterica serovar Typhimurium; outline: as §2
[33] = test system: Escherichia coli; assay: Antibacterial activity against Escherichia coli ATCC 25938; type: functional; outline: as §1

| SMILES | MIC [1] | MIC [2] | diameter of the inhibition zone (DIZ) [3] | MIC [4] | MIC [5] | diameter of the inhibition zone (DIZ) [6] | MIC [7] | diameter of the inhibition zone (DIZ) [8] | diameter of the inhibition zone (DIZ) [9] | MIC [10] | MIC [11] | MIC [12] | Activity [13] | diameter of the inhibition zone (DIZ) [14] | diameter of the inhibition zone (DIZ) [15] | Activity [16] | diameter of the inhibition zone (DIZ) [17] | diameter of the inhibition zone (DIZ) [18] | MIC [19] | Activity [20] | other results |
| --- | --- | --- | --- | --- | --- | --- | --- | --- | --- | --- | --- | --- | --- | --- | --- | --- | --- | --- | --- | --- | --- |
| N#Cc1cc2ccccn2c1C(=O)c1ccccc1 | 256 µg/mL (≈ 1040 µM) | 16 µg/mL (≈ 65 µM) | 10 mm | 500 µg/mL (≈ 2030 µM) | 500 µg/mL (≈ 2030 µM) | inactive | 32 µg/mL (≈ 130 µM) | 12.1 mm | 9.7 mm | 256 µg/mL (≈ 1040 µM) | 16 µg/mL (≈ 65 µM) | > 500 µg/mL | Active | inactive | 7.5 mm | Active | 10 mm | inactive | 64 µg/mL (≈ 260 µM) | Active | MIC [21]: 128 µg/mL (≈ 520 µM); Activity [22]: Active; diameter of the inhibition zone (DIZ) [23]: 7.5 mm; MIC [24]: 500 µg/mL (≈ 2030 µM); diameter of the inhibition zone (DIZ) [25]: inactive; diameter of the inhibition zone (DIZ) [26]: 9 mm; MIC [27]: 500 µg/mL (≈ 2030 µM); Activity [28]: Active; diameter of the inhibition zone (DIZ) [29]: 8.9 mm; Activity [30]: Active; diameter of the inhibition zone (DIZ) [31]: inactive; diameter of the inhibition zone (DIZ) [32]: inactive; MIC [33]: > 500 µg/mL |
| CCOC(=O)c1c(C(=O)OCC)c2ccc3ccccc3n2c1C(=O)c1ccccc1 | 500 µg/mL (≈ 1200 µM) | 128 µg/mL (≈ 308 µM) | 7.7 mm | 500 µg/mL (≈ 1200 µM) | > 500 µg/mL | inactive | 64 µg/mL (≈ 154 µM) | 10.2 mm | 10 mm | 64 µg/mL (≈ 154 µM) | 16 µg/mL (≈ 38.5 µM) | 32 µg/mL (≈ 77 µM) | Active | inactive | inactive | Active | 7.7 mm | 8.1 mm | 256 µg/mL (≈ 616 µM) | Active | MIC [21]: 32 µg/mL (≈ 77 µM); Activity [22]: Active; diameter of the inhibition zone (DIZ) [23]: 9.3 mm; MIC [24]: 500 µg/mL (≈ 1200 µM); diameter of the inhibition zone (DIZ) [25]: 9.7 mm; diameter of the inhibition zone (DIZ) [26]: 11.1 mm; MIC [27]: > 500 µg/mL; Activity [28]: Active; diameter of the inhibition zone (DIZ) [29]: 8.6 mm; Activity [30]: Active; diameter of the inhibition zone (DIZ) [31]: inactive; diameter of the inhibition zone (DIZ) [32]: inactive; MIC [33]: > 500 µg/mL |
